hERG protect: hERG (human) protection from proarrhythmic block. CHO-hERG, FluxOR thallium flux, dofetilide IC70 present. activation (rescue from dofetilide block), less the hit threshold, % at 10 µM. Q12809. 0.51% of 310,000 active;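 active = activation above the mean of controls blocked by dofetilide plus 5 SD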;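 also: thallium influx through hERG after potassium depolarization seen as dye fluorescence rise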
Kir21 inh: inhibitors of mouse Kir2.1 inward-rectifier potassium channel. P35561. HEK293-Kir2.1, FluxOR thallium flux fluorescence; active compounds read low. B-score at 10 µM. 0.85% of 310,000 active. AID 1672;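 active = fluorescence ratio B-score at or below minus 3 SD of library scores, with starting-brightness B-score within 2 SD, cut at about -4.2 in these data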;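 also: channel flux triggered by added potassium and thallium sulfate stimulus; B-score of peak minus minimum fluorescence over baseline after thallium stimulus; more negative B-score means stronger Kir2.1 block with less thallium influx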
KCNK3 block: human KCNK3 channel inhibition, primary screen. O14649. CHO-KCNK3 thallium flux, FluxOR fluorescence; active compounds read low. B-score at 10 µM. 0.84% of 340,000 active;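 active = B-score under library mean minus 4 SD, starting fluorescence ratio at most library mean plus 5 SD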;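 also: more negative B-score means stronger inhibition of thallium flux through KCNK3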
Target sequence (O14649 whole entry, looked up): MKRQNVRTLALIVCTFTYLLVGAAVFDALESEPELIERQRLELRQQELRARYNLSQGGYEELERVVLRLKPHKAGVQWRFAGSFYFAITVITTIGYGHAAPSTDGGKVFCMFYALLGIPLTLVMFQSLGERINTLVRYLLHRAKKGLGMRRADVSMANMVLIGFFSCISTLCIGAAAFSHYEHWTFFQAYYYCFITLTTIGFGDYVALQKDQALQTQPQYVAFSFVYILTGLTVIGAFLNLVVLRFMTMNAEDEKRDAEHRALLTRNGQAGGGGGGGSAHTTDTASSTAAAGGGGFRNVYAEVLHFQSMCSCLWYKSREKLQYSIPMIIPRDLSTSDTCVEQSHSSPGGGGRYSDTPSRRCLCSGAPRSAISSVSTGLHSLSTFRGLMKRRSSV
KCNK9 block: blocks the human KCNK9 two-pore domain potassium channel; Q9NPC2; HEK293 KCNK9, FluxOR thallium flux fluorescence; active compounds read low; B-score at 10 µM; 1.2% of 310,000 active; AID 488922;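 active = ratio B-score over 3 SD below the library mean, with starting fluorescence within 5 SD of its mean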;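 also: negative B-score means less thallium flux so channel inhibition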
KCNQ1 inh: inhibitors of human KCNQ1 potassium channel | 1.3% of 310,000 active | CHO-K1 KCNQ1, FluxOR thallium flux fluorescence; active compounds read high | P51787 | B-score at 10 µM | AID 2642;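 active = compounds whose thallium flux B-score, printed positive for inhibition, exceeds three library SD while starting fluorescence stays within three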;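 also: channel opened by potassium depolarization with thallium stimulus after 20 min compound exposure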
KCNQ1 pot: potentiators or activators of human KCNQ1 potassium channel; P51787; CHO-K1 KCNQ1, thallium flux FluxOR fluorescence; active compounds read high; B-score at 10 µM; 0.35% of 310,000 active; AID 2648;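 active = fluorescence ratio B-score, a plate-corrected score, at least three library SD, with initial intensity B-score within 5 SD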
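assay system = KCNQ1-transfected CHO-K1 cells | medium = assay buffer with matched DMSO | probe or stimulus = depolarizing K+/Tl+ stimulus, K2SO4 and Tl2SO4 each 12.5 mM in 5x stock | dosing = single dose | incubation = dye 90 min, compound 20 min, room temperature | detection = kinetic FluxOR fluorescence, 10 s baseline plus 110 s post-stimulus | evaluation = ratio B score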
KCNK3 confirm: confirmation of human KCNK3 two-pore domain potassium channel inhibitors; 99% of 2,400 active; AID 651638; ratio percent of control, % at 10 µM; CHO-KCNK3 thallium flux, FluxOR fluorescence; 0% buffer, 100% carvedilol maximal block; shares compounds with KCNK3 block;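 active = ratio percent of control, averaged over triplicates, above buffer control mean plus 5 SD, cut at about 64% in these data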;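 also: ratio is the fluorescence rise from min to max over baseline after thallium stimulus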
KCNK3 uninduced: KCNK3 inhibitor counter-screen hit in non-induced cells | shares compounds with KCNK3 block | non-induced KCNK3 parental cells, FluxOR thallium flux; active compounds read low | AID 651747 | thallium flux ratio (lower = more inhibition) at 10 µM | 40% of 2,400 active;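 active = thallium flux ratio, averaged over three wells, more than 5 SD below the buffer control mean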;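 also: host cells are CHO cells without KCNK3 induction; ratio is peak minus trough fluorescence over baseline then normalized to buffer controls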
Numbers without * were called inactive; i = inactive; . = not tested or not shown. Shown are actives, neighbours in structure and some others; about 3.7% of the full set was active somewhere.

SMILES	hERG protect	Kir21 inh	KCNK3 block	KCNK9 block	KCNQ1 inh	KCNQ1 pot	KCNK3 confirm	KCNK3 uninduced
O=C(COc1cccc2cccnc12)N/N=C/c1cccn1-c1ccc(F)cc1	-21.5	0.05	-8.71*	i	i	i	108.3*	i
CCCOC(=O)c1ccc(NC(=O)CSC2=Nc3ccccc3C3CC=NN23)cc1 (stereo unspecified)	-12.4	-0.85	-9.02*	-7.02*	i	i	110.3*	i
Cc1ccc(C(=O)Nc2cccc3cccnc23)cc1C	-6.6	-0.91	-9.91*	i	i	i	94.7*	i
O=C1CCC(C(=O)OC(C(=O)c2c[nH]c3ccccc23)c2ccccc2)=NN1 (stereo unspecified)	-1.6	-0.75	i	-8.74*	i	i	111.3*	i
CCOC(=O)c1sc2nccc(N(C)C)c2c1N=CNOCc1ccccc1	.	.	i	.	.	.	.	.
CN(C)CCC(=O)N1c2ccccc2Sc2ccc(C(F)(F)F)cc21	-14.0	-0.69	i	i	i	i	.	.
CCOc1cccc(OCCOc2ccccc2[N+](=O)[O-])c1	-2.5	0.58	-8.7*	-7.22*	i	i	110.0*	i
CCC(=O)N1N=C(c2ccc(NS(C)(=O)=O)cc2)CC1c1ccc(N(C)C)cc1 (stereo unspecified)	-14.1	0.61	i	i	i	i	.	.
COc1cc(OC)c(OC)cc1/C=C1\CC(C)C/C(=C\c2cc(OC)c(OC)cc2OC)C1=O (stereo unspecified)	-7.3	-0.8	-13.6*	i	8*	i	154.3*	0.066*
Nc1ccc(N=Nc2ccccc2O)c(N)c1	-10.2	-0.04	i	i	i	i	.	.
C=CCN(c1nc(C)cc(OC)n1)S(=O)(=O)c1ccccc1	-11.8	-7.94*	-9.23*	i	i	i	107.0*	i
COc1ccc(OC(=O)COc2ccc(Cl)cc2)cc1	-8.8	1.9	i	i	i	i	.	.
Cc1ccc(-c2nc(NC(=O)c3cc(C(C)(C)C)nn3C)sc2C)cc1Cl	-21.8	-0.02	-9.19*	i	10*	i	96.3*	0.143*
CCC(C)(C)n1nnnc1C(c1cc(OC)ccc1OC)N1CCN(Cc2ccccc2)CC1 (stereo unspecified)	-3.6	-2.49	-10.8*	-7.59*	i	i	107.0*	i
C(=NN=C(NN=Cc1cccs1)NN=Cc1cccs1)c1cccs1	.	.	-15.3*	.	.	.	123.3*	i
C(=C\CSc1nnnn1-c1ccccc1)/CSc1nnnn1-c1ccccc1	-14.8	-1.85	-9.68*	i	i	i	106.3*	i
CC1CN(CC(=O)NN=C(c2ccccc2)c2ccccc2)CC(C)O1 (stereo unspecified)	-10.8	-1.34	i	i	i	i	.	.
COc1ccc(Cl)cc1NC(=O)CN(C)C1CCCCC1	-8.9	-0.5	i	i	i	i	.	.
O=C(C1=NN[C@@H]2C(=O)N(Cc3ccccc3)C(=O)[C@H]12)c1ccc([N+](=O)[O-])cc1	-10.5	-0.56	i	i	i	i	.	.
COc1cc(OC)c(OC)cc1CNC(=O)c1ccc(COc2ccccc2)cc1	-2.2	-3.29	i	i	i	i	.	.
CCNC(=O)CSc1nc2ccccc2c(=O)n1-c1cc(OC)ccc1OC	-5.0	0.21	i	i	i	i	.	.
CCC(=O)Nc1ccc(Cl)c(NC(=O)C(C)C)c1	-2.2	-0.29	i	i	i	i	.	.
Cc1ccc(C(=O)c2cc([N+](=O)[O-])ccc2N2CC(C)OC(C)C2)cc1 (stereo unspecified)	-3.3	-0.14	i	i	i	i	.	.
O=[N+]([O-])c1ccc(Nc2c3ccccc3nc3ccccc23)cc1	-3.5	0.17	-12.3*	i	i	i	119.7*	0.149*
COc1ccccc1NC(=O)c1ccc(NC(=O)CN2C(=O)CN(C)C2=O)cc1	-7.7	-2.5	i	i	i	i	.	.
SMILES	hERG protect	Kir21 inh	KCNK3 block	KCNK9 block	KCNQ1 inh	KCNQ1 pot	KCNK3 confirm	KCNK3 uninduced
O=C(O)CCC(=O)N1CCN(c2cccc(Cl)c2)CC1	-10.3	0.81	i	i	i	i	.	.
COc1ccc(Cl)c2sc(N3CCN(C(=O)c4ccco4)CC3)nc12	-17.9	0.54	-10.4*	i	i	i	86.3*	i
CCOc1ccc(-c2cccc(NC(=O)c3ccc(Br)o3)c2)nn1	-3.6	1.99	-11.7*	i	i	i	98.0*	i
Cc1csc(NC(=O)c2ccc(OCC3CCCO3)cc2)n1 (stereo unspecified)	-12.8	0.97	i	i	i	i	.	.
CCOC(=O)c1c(NC(=O)c2cccs2)sc(C)c1CC	-1.1	-1.06	-9.84*	-7.48*	i	i	118.7*	i
CC(C)c1ccccc1-n1c(SCC(=O)c2ccc3c(c2)NC(=O)CO3)nc2ccccc2c1=O	-21.6	0.07	-10.6*	-7.4*	6*	i	115.0*	0.149*
N#Cc1nc(COc2ccc(Cl)cc2)oc1NCc1ccc2c(c1)OCO2	-8.9	0.57	-11.4*	i	i	i	137.7*	0.156*
Cc1cc2c(Nc3ccc(C(=O)O)cc3)ncnc2s1	-3.9	-1.68	-10.3*	i	i	i	62.0*	i
CCOC(=O)c1cc2ccc3ccccc3c2s1	-2.5	-1.2	-9.75*	i	i	i	99.3*	i
CCC(C)(C)n1nnnc1CN1CCN(C(c2ccccc2)c2ccccc2)CC1	-15.2	0.43	-12.9*	i	i	i	141.0*	0.128*
CCOc1cc(NC(=O)C2CC2)c(OCC)cc1NC(=O)c1cc(OC)c(OC)c(OC)c1	-9.7	0.55	i	i	i	i	.	.
COC(=O)c1cccc(N2C(=O)C(Cl)=C(N3CCOCC3)C2=O)c1	-1.0	0.99	-9.73*	i	i	i	66.7*	i
CCN(CC)CCNC(=O)c1ccc(-n2c(C)cc3c2CCCC3=O)cc1	-11.4	1.33	i	i	i	i	.	.
COc1ccc(-c2sc(NC(C)=O)nc2-c2ccccc2)cc1	-7.6	0.95	i	i	i	i	.	.
O=C(Nc1cc([N+](=O)[O-])ccc1N1CCCC1)c1cccs1	-5.0	1.23	i	i	i	i	.	.
